Data set [1] has as its system Mycobacterium tuberculosis. Description: Antimycobacterial activity against Mycobacterium tuberculosis H37Ra at 25 ug/ml after 6 days by microplate alamar blue assay. The class given is functional. The note with it: 144 h. The procedure, abridged: (§1)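 H37Ra from frozen inoculum, 2.5 × 10⁵ CFU/mL final, in 7H9GC medium; compounds from 10 mg/mL DMSO stock tested at 100, 50, 25, 10, 5 and 1 μg/mL in triplicate, run twice. Incubated 6 days, then alamar blue plus Tween 80 added, read after 24 h visually and by fluorescence. Percent inhibition against bacteria-only and medium-only wells; MIC50 is the lowest concentration giving ~50% inhibition.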
A general note: Resazurin is reduced to fluorescent resorufin, in cell work by metabolically active cells.

The subject of data set [2] is Mycobacterium tuberculosis. Nature of the data set: Antimycobacterial activity against Mycobacterium tuberculosis H37Ra at 5 ug/ml after 6 days by microplate alamar blue assay. It counts as functional. The following applies: 144 h. The procedure, abridged:
as §1

In data set [3] the test system is Mycobacterium tuberculosis. Nature of the data set: Antimycobacterial activity against Mycobacterium tuberculosis H37Ra after 6 days by microplate alamar blue assay. The note with it: 144 h. It counts as functional. A digest of the protocol:
as §1

Data set [4] concerns Mycobacterium tuberculosis. Nature of the data set: Antimycobacterial activity against Mycobacterium tuberculosis H37Ra at 50 ug/ml after 6 days by microplate alamar blue assay. The class given is functional. The following applies: 144 h. A digest of the protocol:
as §1

Data set [5] can be described thus: Cytotoxicity against human HuH7 cells after 2 days by XTT assay. It counts as cell-based, Huh-7. A digest of the protocol:
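Huh-7 cells seeded at 2 × 10⁴/well and allowed to attach 6-8 h, then exposed to 200, 100, 50, 10 and 1 μg/mL compound, DMSO control, 2 days at 37 °C. XTT reagent added for 4 h at 37 °C; absorbance read at 450-500 nm.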

Data set [6] can be described thus: Cytotoxicity against human HuH7 cells assessed as incorporation of [3H]thymidine into DNA after 2 days by scintillation counting. The class given is cell-based, Huh-7. A digest of the protocol: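 Huh-7 cells plated at 1 × 10⁴/well, compounds at 200, 100, 50, 10 and 1 μg/mL in triplicate, DMSO control, 2 days at 37 °C. Pulsed with 0.5 μCi/well [³H]-thymidine for 12-18 h, harvested onto filters, and incorporated DNA label counted by liquid scintillation.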

In data set [7] the test system is Mycobacterium tuberculosis. Description: Antimycobacterial activity against Mycobacterium tuberculosis H37Ra at 100 ug/ml after 6 days by microplate alamar blue assay. The class given is functional. The note with it: 144 h. A digest of the protocol:
as §1

For data set [8], the system named is Mycobacterium tuberculosis. Description: Antimycobacterial activity against Mycobacterium tuberculosis H37Ra at 10 ug/ml after 6 days by microplate alamar blue assay. It counts as functional. The note with it: 144 h. A digest of the protocol:
as §1

Data set [9] has as its system Mycobacterium tuberculosis. Nature of the data set: Antimycobacterial activity against Mycobacterium tuberculosis H37Ra at 1 ug/ml after 6 days by microplate alamar blue assay. The class given is functional. The note with it: 144 h. A digest of the protocol: as §1
Data set [10] deals with Mycobacterium tuberculosis. Description: Antimycobacterial activity against Mycobacterium tuberculosis H37Ra at 25 ug/ml after 4 days. It counts as functional. The procedure, abridged:
(§2)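 THP-1 cells, 2 × 10⁵/well, differentiated 3 days with 100 nM PMA, then infected 3 h with ~10⁷ CFU H37Ra. Non-phagocytosed bacteria removed. Compounds at 25, 10, 5 or 1 μg/mL in triplicate, rifampicin or isoniazid controls at 2.5 μg/mL, 4 days. Lysates plated in serial dilution on 7H11, colonies counted at 2-3 weeks. Percent CFU reduction versus untreated control; run twice.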

For data set [11], the system named is Mycobacterium tuberculosis. Nature of the data set: Antimycobacterial activity against Mycobacterium tuberculosis H37Ra at 10 ug/ml after 4 days. The class given is functional. A digest of the protocol: as §2
Data set [12] concerns Mycobacterium tuberculosis. Nature of the data set: Antimycobacterial activity against Mycobacterium tuberculosis H37Ra at 2.5 ug/ml after 4 days. The class given is functional. The procedure, abridged:
as §2

Data set [13] concerns Mycobacterium tuberculosis. Nature of the data set: Antimycobacterial activity against Mycobacterium tuberculosis H37Ra at 5 to 10 ug/ml after 6 days by microplate alamar blue assay. The class given is functional. A digest of the protocol: as §1

Values after ≈ are worked out from the molar mass of the structure shown.

In data set [1], `N[C@@H]1CONC1=O` [CYCLOSERINE] came in with an inhibition at 25 µg/mL of 80%. Besides, the inhibition at 5 µg/mL in data set [2] came to 50%. Also, the MIC50 in data set [3] was determined as 5 µg/mL (≈ 49 µM). Testing at 50 µg/mL in data set [4] gave an inhibition of 100%.

The compound `Cc1cn([C@H]2C[C@H](Cl)[C@@H](CO)O2)c(=O)[nH]c1=O` returned an MIC50 in data set [3] of 50 µg/mL (≈ 192 µM). The CC50 at 48 h in [5] and in data set [6] was over 100 µg/mL in each case. In [7], this compound showed an inhibition at 100 µg/mL of 68%. In addition, in [4], at 50 µg/mL the inhibition was 50%.

For the compound `O=c1[nH]c(=O)n([C@H]2C[C@@H](Br)[C@@H](CO)O2)cc1F`, the inhibition at 25 µg/mL in [1] amounted to 40%. Besides, the MIC50 in [3] came out at 25 µg/mL (≈ 80.9 µM). Moreover, the CC50 at 48 h in [5] and in data set [6] was over 100 µg/mL in each case. This compound registered an inhibition at 100 µg/mL in [7] of 100%. This compound gave an inhibition at 50 µg/mL in data set [4] of 63%.

Take `O=c1[nH]c(=O)n([C@H]2C[C@@H](Cl)[C@@H](CO)O2)cc1F`: the inhibition at 25 µg/mL in [1] was found to be 40%. In data set [3], this compound registered an MIC50 of 25 µg/mL (≈ 94.5 µM). Also, the CC50 at 48 h in data set [5] and in [6] was over 100 µg/mL throughout. Also, testing at 100 µg/mL in [7] gave an inhibition of 90%. In data set [4], this compound registered an inhibition at 50 µg/mL of 60%.

In the case of `O=c1[nH]c(=O)n([C@@H]2O[C@H](CO)[C@H](O)[C@H]2Br)cc1F`, the inhibition at 25 µg/mL in [1] worked out at 50%. For the same compound, the cytotoxic concentration (CC50) at 48 h in [5] and in data set [6] was over 100 µg/mL each time. Besides, 100 µg/mL produced 0% inhibition in data set [7].

On to `Cc1cn([C@H]2C[C@H](F)[C@@H](CO)O2)c(=O)[nH]c1=O` [ALOVUDINE], for which at 100 µg/mL the inhibition in data set [7] was 0%.

As for `O=c1[nH]c(=O)n([C@H]2C[C@H](I)[C@@H](CO)O2)cc1F`, the CC50 at 48 h in data set [5] and in data set [6] was over 100 µg/mL each time. Also, at 100 µg/mL the inhibition in data set [7] was 32%.

Regarding `Cc1cn([C@@H]2O[C@H](CO)[C@@H](Br)[C@@H]2O)c(=O)[nH]c1=O`, in data set [8], the inhibition at 10 µg/mL amounted to 75%. In addition, the inhibition at 1 µg/mL in [9] amounted to 50%. For the same compound, in data set [3], the MIC50 was determined as 1 µg/mL (≈ 3.11 µM). The Activity in data set [10] is listed as over 90%; in [11], 80%. The CC50 at 48 h in [5] and in data set [6] was over 100 µg/mL in each case. Also, the inhibition at 100 µg/mL in data set [7] turned out to be 50%.

Regarding `O=c1[nH]c(=O)n([C@H]2C[C@H](F)[C@@H](CO)O2)cc1F`, 100 µg/mL produced 0% inhibition in data set [7].

Turning to `O=c1[nH]c(=O)n([C@H]2C[C@H](Cl)[C@@H](CO)O2)cc1F`, the CC50 at 48 h in data set [5] and in [6] was over 100 µg/mL each time. In data set [7], this compound registered an inhibition at 100 µg/mL of 40%.

Turning to `Cc1cn([C@@H]2O[C@H](CO)[C@H](O)[C@H]2Br)c(=O)[nH]c1=O`, the MIC50 in data set [3] stood at 25 µg/mL (≈ 77.9 µM). Moreover, the CC50 at 48 h in data set [5] and in data set [6] was over 100 µg/mL in each case. This compound also gave an inhibition at 100 µg/mL in data set [7] of 80%. Also, 50 µg/mL produced 60% inhibition in data set [4].

For the compound `Cc1cn([C@H]2C[C@H](I)[C@@H](CO)O2)c(=O)[nH]c1=O`, the CC50 at 48 h in data set [5] and in [6] was over 100 µg/mL in each case. This compound had an inhibition at 100 µg/mL in data set [7] of 0%.

In data set [3], `CO[C@H]1/C=C/O[C@@]2(C)Oc3c(C)c(O)c4c(O)c(c(/C=N/N5CCN(C)CC5)c(O)c4c3C2=O)NC(=O)/C(C)=C\C=C\[C@H](C)[C@H](O)[C@@H](C)[C@@H](O)[C@@H](C)[C@H](OC(C)=O)[C@@H]1C` [RIFAMPIN] showed an MIC50 of under 0.5 µg/mL. In data set [12], the Activity was over 98%.

Take `O=c1ccn([C@@H]2O[C@H](CO)[C@@H](Br)[C@@H]2O)c(=O)[nH]1`: the CC50 at 48 h in [5] and in [6] was over 100 µg/mL in each case. The compound also had an inhibition at 100 µg/mL in data set [7] of 24%.

With `NNC(=O)c1ccncc1` [ISONIAZID], at 1 µg/mL the inhibition in [9] was 100%. In [3], this compound gave an MIC50 of under 1 µg/mL. In data set [12], the Activity was over 98%.

`O=c1[nH]c(=O)n([C@H]2C[C@@H](I)[C@@H](CO)O2)cc1F`: the CC50 at 48 h in [5] and in data set [6] was over 100 µg/mL in each case. Moreover, at 100 µg/mL the inhibition in data set [7] was 40%.

`O=c1[nH]c(=O)n([C@@H]2O[C@H](CO)[C@@H](Br)[C@@H]2O)cc1F`: the inhibition at 25 µg/mL in data set [1] came to 50%. In data set [3], this compound yielded an MIC50 of 25 µg/mL (≈ 76.9 µM). Further, the CC50 at 48 h in [5] and in data set [6] was over 100 µg/mL in each case. The inhibition at 100 µg/mL in data set [7] was 91%.

`Cc1cn([C@H]2C[C@H](Br)[C@@H](CO)O2)c(=O)[nH]c1=O` registered an MIC50 in [3] of 5 µg/mL (≈ 16.4 µM). Also, the results for the Activity in data set [10] and in data set [11] were 90% and 50%, respectively. Moreover, the CC50 at 48 h in [5] and in [6] was over 100 µg/mL throughout. Further, the inhibition at 100 µg/mL in data set [7] turned out to be 100%. This compound returned an inhibition at 50 µg/mL in data set [4] of 82%. In addition, in [13], the “inhibition (INH)” value turned out to be 5%.

`O=c1[nH]c(=O)n([C@H]2C[C@H](Br)[C@@H](CO)O2)cc1F` yielded an MIC50 in data set [3] of 50 µg/mL (≈ 162 µM). Besides, the CC50 at 48 h in [5] and in [6] was over 100 µg/mL in each case. In data set [7], testing at 100 µg/mL gave an inhibition of 80%. The inhibition at 50 µg/mL in data set [4] was 50%.

As for `O=c1ccn([C@@H]2O[C@H](CO)[C@H](O)[C@H]2Br)c(=O)[nH]1`, the CC50 at 48 h in data set [5] and in data set [6] was over 100 µg/mL in each case. In data set [7], this compound yielded an inhibition at 100 µg/mL of 0%.

Usually inhibition stands for the share of the control response that was lost under treatment. A higher inhibition goes with a response far below the control. For orientation: MIC50 means an inhibitory concentration at the 50% level, which refers to growth in some studies and to a panel of isolates in others. Lower therefore signals higher susceptibility. As usually defined, the CC50 is the concentration at which the toxic effect on the cells reaches its halfway point.
